Experimental data taken from PMC10213863 (Cell Reports Medicine, 2023).

What was measured:
[1] = tested on: tumor necrosis factor (TNF) receptor; experiment: Ramos Blue reporter B cell line, TNF stimulation; type: cell-based, human; conditions: Ramos cells; up to 10 μM; n = 4, data not shown
Procedure, shortened: (§1)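 Ramos Blue B reporter cells were pre-treated 30 min at 37°C, 5% CO2 with increasing concentrations of test compound or 0.25% v/v DMSO. They were then stimulated with the respective agonist, and reporter activity was read.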

TLR3 = TLR3 (Homo sapiens, UniProt O15455); experiment: Ramos Blue reporter B cell line, Poly; type: cell-based; conditions: Ramos cells; Poly(I:C) stimulation
TLR3, sequence (O15455 24-904): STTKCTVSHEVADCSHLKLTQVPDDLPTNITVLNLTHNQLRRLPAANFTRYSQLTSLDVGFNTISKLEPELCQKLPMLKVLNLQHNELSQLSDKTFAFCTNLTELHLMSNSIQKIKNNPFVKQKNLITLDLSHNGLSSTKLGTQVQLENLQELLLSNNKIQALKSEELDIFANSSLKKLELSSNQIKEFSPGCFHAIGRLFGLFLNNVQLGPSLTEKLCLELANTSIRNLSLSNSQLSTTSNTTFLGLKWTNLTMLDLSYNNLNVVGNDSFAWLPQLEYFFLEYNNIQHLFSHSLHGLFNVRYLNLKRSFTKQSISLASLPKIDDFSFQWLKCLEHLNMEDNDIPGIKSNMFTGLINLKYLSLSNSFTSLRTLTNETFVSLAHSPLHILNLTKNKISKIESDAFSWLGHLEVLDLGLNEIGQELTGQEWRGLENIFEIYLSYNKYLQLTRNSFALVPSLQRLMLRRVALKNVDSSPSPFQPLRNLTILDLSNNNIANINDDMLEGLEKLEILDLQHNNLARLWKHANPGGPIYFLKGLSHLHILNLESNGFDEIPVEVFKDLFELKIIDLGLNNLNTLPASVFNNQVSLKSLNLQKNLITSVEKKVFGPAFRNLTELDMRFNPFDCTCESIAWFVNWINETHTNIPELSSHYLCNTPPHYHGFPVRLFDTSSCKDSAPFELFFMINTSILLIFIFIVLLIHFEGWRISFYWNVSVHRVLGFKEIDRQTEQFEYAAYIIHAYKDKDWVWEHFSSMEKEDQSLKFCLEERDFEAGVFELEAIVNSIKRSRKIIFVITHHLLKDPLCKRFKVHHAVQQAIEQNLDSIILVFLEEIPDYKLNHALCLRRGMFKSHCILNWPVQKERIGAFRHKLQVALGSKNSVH
Procedure, shortened: as §1

[2] = tested on: TMPD-induced peritonitis in Balb/c mice; experiment: Mouse TMPD peritonitis; type: in vivo; conditions: prophylactic oral b.i.d.
Procedure, shortened: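 Female Balb/c mice (5 per group) were dosed orally b.i.d. from day −1 with test compound in 0.5% MC/0.5% Tween80, or vehicle. On day 0 they were injected i.p. with 0.5 mL TMPD; naive mice were controls. Peritoneal lavage (HBSS, 2% FBS) supernatants were assayed for CCL2 by ELISA. Inflammatory monocytes were counted by flow (live/dead, CD11b, Ly6C, Ly6G). ISGs were measured by qPCR (2−ΔΔCt vs HPRT, triplicates), averaged and normalized to naive = 100%.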

TLR9 = target: T1, TLR9 (Homo sapiens, UniProt Q9NR96); experiment: Human whole blood assay, ODN-IFN-α; type: cell-based
T1 sequence (Q9NR96 26-1032): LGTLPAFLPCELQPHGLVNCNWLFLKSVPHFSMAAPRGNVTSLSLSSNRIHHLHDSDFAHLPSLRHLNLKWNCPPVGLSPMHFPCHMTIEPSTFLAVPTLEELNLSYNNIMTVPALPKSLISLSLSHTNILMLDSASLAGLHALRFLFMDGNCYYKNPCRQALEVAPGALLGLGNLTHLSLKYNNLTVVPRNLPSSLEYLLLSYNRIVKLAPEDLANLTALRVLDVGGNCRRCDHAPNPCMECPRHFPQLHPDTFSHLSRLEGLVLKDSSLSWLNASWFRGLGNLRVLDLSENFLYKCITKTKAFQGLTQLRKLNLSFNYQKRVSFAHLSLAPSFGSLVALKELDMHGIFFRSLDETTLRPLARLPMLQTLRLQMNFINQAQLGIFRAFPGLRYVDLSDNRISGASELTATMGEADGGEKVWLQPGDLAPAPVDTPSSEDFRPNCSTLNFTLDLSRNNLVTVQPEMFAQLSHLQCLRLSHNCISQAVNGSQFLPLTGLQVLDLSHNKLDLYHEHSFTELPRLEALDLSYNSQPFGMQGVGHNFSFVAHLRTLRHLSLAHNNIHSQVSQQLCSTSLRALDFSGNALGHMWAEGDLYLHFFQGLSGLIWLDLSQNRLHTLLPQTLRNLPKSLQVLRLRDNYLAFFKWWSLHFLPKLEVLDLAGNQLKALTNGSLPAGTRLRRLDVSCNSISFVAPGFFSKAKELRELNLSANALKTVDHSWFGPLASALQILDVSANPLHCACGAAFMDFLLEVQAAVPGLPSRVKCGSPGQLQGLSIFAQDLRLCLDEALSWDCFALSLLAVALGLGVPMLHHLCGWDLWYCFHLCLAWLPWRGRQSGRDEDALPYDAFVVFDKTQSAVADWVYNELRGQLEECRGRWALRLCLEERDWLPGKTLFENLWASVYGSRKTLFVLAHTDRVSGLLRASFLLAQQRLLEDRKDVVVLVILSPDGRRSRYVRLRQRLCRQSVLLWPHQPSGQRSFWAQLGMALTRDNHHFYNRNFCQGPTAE
Procedure, shortened: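 Fresh human blood or 129/Sv mouse blood was taken into citrate and diluted 1:1 with RPMI1640. It was pre-incubated 30 min at 37°C, 5% CO2 with increasing concentrations of test compound or 0.25% v/v DMSO (final). Blood was then stimulated with TLR agonists at doses from earlier work, or with R848 (3 μM), and cytokines were quantified. Viability was checked by ATPlite luminescence.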

TLR7 = target: T2, TLR7 (Mus musculus, UniProt P58681); experiment: Chronic TLR7 activation in vivo assay; conditions: 129/Sv mice; R848 plus MHV370 vs R848 plus vehicle
T2 sequence (P58681 27-1050): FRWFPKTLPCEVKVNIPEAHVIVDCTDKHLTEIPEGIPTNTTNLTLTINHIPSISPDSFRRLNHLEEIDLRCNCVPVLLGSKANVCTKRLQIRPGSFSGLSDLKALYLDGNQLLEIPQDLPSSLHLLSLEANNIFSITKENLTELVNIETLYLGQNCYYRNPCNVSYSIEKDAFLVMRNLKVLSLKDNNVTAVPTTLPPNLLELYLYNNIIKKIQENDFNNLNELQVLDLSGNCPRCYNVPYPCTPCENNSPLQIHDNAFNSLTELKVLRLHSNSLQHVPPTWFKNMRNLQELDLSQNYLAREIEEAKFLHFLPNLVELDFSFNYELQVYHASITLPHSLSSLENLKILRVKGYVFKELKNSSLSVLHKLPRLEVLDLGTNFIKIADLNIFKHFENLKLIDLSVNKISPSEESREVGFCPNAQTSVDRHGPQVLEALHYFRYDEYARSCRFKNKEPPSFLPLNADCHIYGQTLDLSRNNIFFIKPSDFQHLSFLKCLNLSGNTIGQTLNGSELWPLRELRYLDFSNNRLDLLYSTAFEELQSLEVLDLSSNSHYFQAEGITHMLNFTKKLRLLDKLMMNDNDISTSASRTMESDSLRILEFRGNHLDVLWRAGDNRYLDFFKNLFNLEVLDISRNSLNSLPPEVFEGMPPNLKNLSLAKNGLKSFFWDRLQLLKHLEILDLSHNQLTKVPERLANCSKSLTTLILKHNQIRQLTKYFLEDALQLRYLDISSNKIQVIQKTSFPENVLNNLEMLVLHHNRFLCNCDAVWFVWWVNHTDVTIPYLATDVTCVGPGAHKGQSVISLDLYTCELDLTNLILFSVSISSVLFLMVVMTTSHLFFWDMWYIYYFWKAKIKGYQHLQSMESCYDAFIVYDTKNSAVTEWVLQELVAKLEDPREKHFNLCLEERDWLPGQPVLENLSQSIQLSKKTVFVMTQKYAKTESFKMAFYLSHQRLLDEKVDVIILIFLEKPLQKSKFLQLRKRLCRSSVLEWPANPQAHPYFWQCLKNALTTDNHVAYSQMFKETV
Procedure, shortened: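 129/Sv mice (5 per group) received R848 i.p. at 2.5 mg/kg daily for 14 days. From day 7, groups were dosed orally b.i.d. with test compound at 15 mg/kg or with vehicle. Naive mice served as reference. Blood RNA-seq counts were filtered (≥10 counts per million in ≥4 samples) and TMM-normalized in edgeR. Differential expression was analysed with limma.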

Cc1cc(N2CCc3c(c(C)nn3CC34CCC(NC(=O)[C@@H]5COCCN5)(CC3)CC4)C2)c2cnn(C)c2n1 [MHV370, (S)-N-(4-((5-(1,6-dimethyl-1H-pyrazolo[3,4-b]pyridin-4-yl)-3-methyl-4,5,6,7-tetrahydro-1H-pyrazolo[4,3-c]pyridin-1-yl)methyl)bicyclo[2.2.2]octan-1-yl)morpholine-3-carboxamide]
interference with TNF receptor-driven activity [1]: did not interfere | inhibitory activity against TLR3 (TLR3): no or very limited inhibitory activity | ex vivo stimulated PD marker CD69 in peripheral blood [2]: reduced in peripheral blood of mice in a dose-dependent manner | panel of ISGs in peritoneal cells and blood [2]: dose-dependently suppressed | inflammatory monocytes and CCL2 in the peritoneum ([2]; day 7): dose-dependent reduction | IC50 (TLR9): 1320 nM | inflammatory pathways (ISGs, TLR and TNF pathways), gene set enrichment in blood (TLR7): all downregulated
